Data reported in ChEMBL document CHEMBL1641459, “Virtual screening and synthesis of quinazolines as novel JAK2 inhibitors” (Bioorg Med Chem, 2011).
Calls of active or inactive are those of the source. The calls are words filed in the database; no cut-off is given here.

Experiments:
SK-OV-3 = assay: Cytotoxicity against human SKOV3 cells after 48 hrs by MTT assay; type: functional, cell-based; conditions: SK-OV-3, 48 h
[1] = target: Tyrosine-protein kinase JAK2 (Homo sapiens) (UniProt O60674); assay: Inhibition of recombinant JAK2 at 20 uM
Chain of Tyrosine-protein kinase JAK2 (Homo sapiens) (O60674 whole entry): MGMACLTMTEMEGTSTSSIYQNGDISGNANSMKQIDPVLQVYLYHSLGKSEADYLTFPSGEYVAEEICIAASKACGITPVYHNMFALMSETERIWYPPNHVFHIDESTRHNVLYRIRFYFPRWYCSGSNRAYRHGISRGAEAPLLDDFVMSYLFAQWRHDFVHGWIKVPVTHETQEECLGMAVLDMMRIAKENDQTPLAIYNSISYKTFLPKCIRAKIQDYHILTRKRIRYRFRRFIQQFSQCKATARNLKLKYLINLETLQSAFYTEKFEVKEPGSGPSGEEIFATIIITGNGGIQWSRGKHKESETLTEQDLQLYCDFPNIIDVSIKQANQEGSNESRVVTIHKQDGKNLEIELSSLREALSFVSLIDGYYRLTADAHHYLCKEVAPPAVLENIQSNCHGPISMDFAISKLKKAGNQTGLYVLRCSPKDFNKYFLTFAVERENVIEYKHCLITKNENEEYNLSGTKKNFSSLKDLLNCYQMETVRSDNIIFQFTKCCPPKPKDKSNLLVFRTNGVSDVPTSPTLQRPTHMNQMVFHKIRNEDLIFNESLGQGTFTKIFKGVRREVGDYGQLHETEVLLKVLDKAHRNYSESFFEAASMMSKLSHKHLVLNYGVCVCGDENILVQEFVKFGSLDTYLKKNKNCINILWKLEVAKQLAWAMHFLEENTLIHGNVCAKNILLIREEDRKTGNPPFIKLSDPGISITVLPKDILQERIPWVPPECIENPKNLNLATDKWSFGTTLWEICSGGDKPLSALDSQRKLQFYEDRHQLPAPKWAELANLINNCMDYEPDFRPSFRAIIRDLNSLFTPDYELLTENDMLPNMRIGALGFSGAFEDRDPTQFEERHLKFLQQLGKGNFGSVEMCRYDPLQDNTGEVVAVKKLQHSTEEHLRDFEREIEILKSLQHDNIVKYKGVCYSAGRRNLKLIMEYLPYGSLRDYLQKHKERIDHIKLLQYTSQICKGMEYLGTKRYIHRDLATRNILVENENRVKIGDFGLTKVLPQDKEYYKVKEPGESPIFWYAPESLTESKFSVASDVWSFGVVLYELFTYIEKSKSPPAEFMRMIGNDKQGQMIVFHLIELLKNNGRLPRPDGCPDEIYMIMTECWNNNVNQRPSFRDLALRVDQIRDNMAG

HT-29 [2] = assay: Cytotoxicity against human HT-29 cells after 48 hrs by MTT assay; type: functional, cell-based; conditions: HT-29, 48 h
HeLa = assay: Cytotoxicity against human HeLa cells after 48 hrs by MTT assay; type: functional, cell-based
HT-29 [3] = assay: Cytotoxicity against human HT-29 cells upto 25 uM after 48 hrs by MTT assay; type: functional, cell-based
Summary of the method: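 MTT assay: cells seeded at 1 × 10⁵ cells/mL in RPMI-1640 with 10% FBS, compounds added after 24 h at various concentrations and exposed 48 h; MTT (5 mg/mL stock in PBS) added for 4 h, formazan dissolved in DMSO, absorbance read at 540 nm. Cells cultured in RPMI-1640, 10% FBS, 37 °C, 5% CO₂.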

[4] = target: Tyrosine-protein kinase JAK2 (Homo sapiens) (UniProt O60674); assay: Inhibition of IL-6-induced JAK2 phosphorylation in human HT-29 cells at 50 to 100 uM by Western blotting; type: cell-based
Summary of the method: (§1)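 HT-29 cells treated with IL-6 for 0.5 h, then compound (10, 20 µM or 50, 100 µM); lysed in ice-cold Hepes/Triton X-100 buffer with protease/phosphatase inhibitors, 30–40 µg protein immunoblotted for JAK2 and p-JAK2, ECL detection, GAPDH control; densitometry as % of control, three independent experiments.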

[5] = target: Tyrosine-protein kinase JAK2 (Homo sapiens) (UniProt O60674); assay: Inhibition of IL-6-induced JAK2 phosphorylation in human HT-29 cells at 10 to 20 uM by Western blotting; type: cell-based; summary of the method: as §1
HT-29 [6] = assay: Induction of cell cycle arrest in human HT-29 cells assessed as increase accumulation at G2/M phase at 10 to 30 uM after 48 hrs by flow cytometry; type: functional, cell-based
Summary of the method: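 HT-29 cells at 70–80% confluence treated at 10, 20 and 30 µM for 48 h, ethanol-fixed (70%, 1 h on ice), propidium iodide stained with RNase A, DNA content analysed by flow cytometry; three independent experiments, Student's t-test versus untreated control.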

HT-29 [7] = assay: Induction of cell cycle arrest in human HT-29 cells assessed as increase accumulation at G2/M phase at 5 to 20 uM after 24 hrs by flow cytometry; type: functional, cell-based
Summary of the method: (§2)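 HT-29 cells grown to 70–80% confluence, treated at 5, 10 and 20 µM for 24 h, fixed in 70% ethanol 1 h on ice, stained with propidium iodide (50 µg/mL) plus RNase A for 30 min in the dark at room temperature, DNA content by flow cytometry; means of three independent experiments, Student's t-test.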

[8] = target: Tyrosine-protein kinase JAK2 (Homo sapiens) (UniProt O60674); assay: Inhibition of human JAK2-mediated IL6-induced Stat3-STAT3-dependent luciferase activity in human HT-29 cells at 5 to 20 uM by Western blotting; type: cell-based; conditions: in the assay text read “by luciferase reporter gene assay” for “by Western blotting”
Summary of the method: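 HT-29 cells co-transfected with pSTAT3-Luc and phRL-TK; after 24 h serum-starved overnight, treated 1 h with compound at varying concentrations and stimulated with IL-6 (20 ng/mL); dual luciferase readout normalised to Renilla; three independent experiments, Student's t-test.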

[9] = target: Tyrosine-protein kinase JAK2 (Homo sapiens) (UniProt O60674); assay: Inhibition of IL-6-induced JAK2 phosphorylation in human HT-29 cells by Western blotting; type: cell-based; summary of the method: as §1
HT-29 [10] = assay: Induction of cell cycle arrest in human HT-29 cells assessed as decrease in accumulation at G1 phase at 5 to 20 uM after 24 hrs by flow cytometry; type: functional, cell-based; summary of the method: as §2
[11] = target: Tyrosine-protein kinase JAK2 (Mus musculus) (UniProt Q62120); assay: Inhibition of IL-6-induced JAK2 phosphorylation in mouse embryonic stem cells at 20 uM by Western blotting; type: cell-based
Chain of Tyrosine-protein kinase JAK2 (Mus musculus) (Q62120 whole entry): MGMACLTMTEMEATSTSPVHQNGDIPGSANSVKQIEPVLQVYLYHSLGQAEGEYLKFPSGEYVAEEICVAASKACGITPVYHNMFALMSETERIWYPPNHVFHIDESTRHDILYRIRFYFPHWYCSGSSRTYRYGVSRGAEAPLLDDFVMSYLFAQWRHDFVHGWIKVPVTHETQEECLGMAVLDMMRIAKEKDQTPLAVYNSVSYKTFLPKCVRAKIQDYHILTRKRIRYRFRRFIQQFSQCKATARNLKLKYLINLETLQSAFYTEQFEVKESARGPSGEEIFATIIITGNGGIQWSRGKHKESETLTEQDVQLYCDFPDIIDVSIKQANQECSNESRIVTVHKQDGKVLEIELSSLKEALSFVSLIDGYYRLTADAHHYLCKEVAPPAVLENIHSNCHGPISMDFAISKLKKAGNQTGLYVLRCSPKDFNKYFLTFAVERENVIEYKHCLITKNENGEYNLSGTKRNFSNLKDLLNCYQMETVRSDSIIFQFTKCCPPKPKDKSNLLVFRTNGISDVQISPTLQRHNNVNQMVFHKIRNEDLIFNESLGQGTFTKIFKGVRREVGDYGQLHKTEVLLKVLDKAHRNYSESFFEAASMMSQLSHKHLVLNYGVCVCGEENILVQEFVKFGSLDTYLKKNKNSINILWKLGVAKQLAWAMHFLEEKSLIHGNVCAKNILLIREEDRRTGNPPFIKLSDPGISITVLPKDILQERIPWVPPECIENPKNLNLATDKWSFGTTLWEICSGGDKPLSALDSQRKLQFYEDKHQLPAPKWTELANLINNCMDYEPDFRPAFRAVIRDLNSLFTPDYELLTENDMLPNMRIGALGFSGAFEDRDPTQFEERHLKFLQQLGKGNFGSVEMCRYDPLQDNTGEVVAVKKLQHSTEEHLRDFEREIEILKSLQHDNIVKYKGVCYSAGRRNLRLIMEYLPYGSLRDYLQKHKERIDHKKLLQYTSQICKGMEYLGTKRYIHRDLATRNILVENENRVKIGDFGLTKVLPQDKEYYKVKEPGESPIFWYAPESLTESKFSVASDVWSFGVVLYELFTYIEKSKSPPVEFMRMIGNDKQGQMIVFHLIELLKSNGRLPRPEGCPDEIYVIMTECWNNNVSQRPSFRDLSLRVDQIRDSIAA
Summary of the method: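 Mouse embryonic stem cells pretreated with IL-6, then exposed to compound; p-JAK2 level assessed by Western blotting.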

inhibition [1] | Compound | IC50 (SK-OV-3) | IC50 (HT-29 [2]) | IC50 (HeLa) | further results
18.4% | COc1cc2ncnc(Nc3ccc(C)cc3)c2cc1OC | 91.9 µM | 57.9 µM | 99.5 µM | –
25.3% | COc1ccc(CCNc2ncnc3cc(OC)c(OC)cc23)cc1OC | > 100 µM | > 100 µM | > 100 µM | –
44.4% | COc1cc2ncnc(NN3CCOCC3)c2cc1OC | > 100 µM | > 100 µM | > 100 µM | inhibition [11]: Active
23.8% | COc1cc2ncnc(Nc3cccc(O)c3)c2cc1OC | 37.5 µM | 59.7 µM | 43.9 µM | –
38% | COCCNc1ncnc2cc(OC)c(OC)cc12 | > 100 µM | > 100 µM | > 100 µM | –
29.5% | COc1cc2ncnc(NCCN3CCOCC3)c2cc1OC | > 100 µM | > 100 µM | > 100 µM | –
10.6% | COc1cc2ncnc(Nc3ccccc3C)c2cc1OC | > 100 µM | > 100 µM | > 100 µM | –

Further lines, the molecule ahead of its results:

Compound | inhibition [1] | IC50 (SK-OV-3) | IC50 (HT-29 [2]) | IC50 (HeLa) | further results
COc1cc2ncnc(Nc3nc4c(Cl)cccc4s3)c2cc1OC | 14.4% | > 100 µM | > 100 µM | > 100 µM | –
COc1cc2ncnc(Nc3ccc(Br)cc3)c2cc1OC | 29.3% | > 100 µM | > 100 µM | – | –
N#C/C(=C\c1ccc(O)c(O)c1)C(=O)NCc1ccccc1 | 55.1% | – | 78.5 µM | > 100 µM | Activity (HT-29 [3]): inactive; inhibition [4]: Active; inhibition [5]: inactive; Activity (HT-29 [6]): Active
COc1cccc(Nc2ncnc3cc(OC)c(OC)cc23)c1 | 29.4% | > 100 µM | > 100 µM | > 100 µM | –
COc1cc2ncnc(Nc3cccc4ccccc34)c2cc1OC | 43% | 16.7 µM | 7.65 µM | 8.02 µM | Activity (HT-29 [7]): Active; inhibition [8]: Active; inhibition [9]: Dose-dependent effect; Activity (HT-29 [10]): Active
COc1ccc(Nc2ncnc3cc(OC)c(OC)cc23)cc1 | – | > 100 µM | – | – | –
COc1cc2ncnc(Nc3ccc(O)cc3)c2cc1OC | 33.1% | 74.6 µM | 93 µM | 51.5 µM | –
